Reference: ChEMBL document CHEMBL3763056, “O-alkylhydroxylamines as rationally-designed mechanism-based inhibitors of indoleamine 2,3-dioxygenase-1” (Eur J Med Chem, 2016)
Activity calls are given as the source filed them. The rule behind the calls is not given here.

Assays:
[1] = molecular target: T1, Indoleamine 2,3-dioxygenase 1 (Homo sapiens, UniProt P14902); test: Inhibition of recombinant human IDO1 assessed as reduction in kynurenine production using L-tryptophan as substrate after 60 mins by microplate reader method
Target sequence in this assay (P14902 whole entry): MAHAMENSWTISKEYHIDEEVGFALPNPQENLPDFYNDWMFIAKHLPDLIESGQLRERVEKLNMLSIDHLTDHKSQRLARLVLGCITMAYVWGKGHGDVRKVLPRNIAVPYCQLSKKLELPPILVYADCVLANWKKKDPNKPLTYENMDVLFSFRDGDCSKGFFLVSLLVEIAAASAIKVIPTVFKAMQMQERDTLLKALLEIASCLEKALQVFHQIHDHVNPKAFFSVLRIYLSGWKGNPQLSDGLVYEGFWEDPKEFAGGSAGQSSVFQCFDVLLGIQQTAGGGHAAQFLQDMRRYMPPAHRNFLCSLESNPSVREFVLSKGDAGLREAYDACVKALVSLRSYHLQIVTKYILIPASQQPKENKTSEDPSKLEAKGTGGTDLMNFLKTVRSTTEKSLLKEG

[2] = molecular target: T2, Catalase (Homo sapiens, UniProt P04040); test: Inhibition of catalase (unknown origin) using hydrogen peroxide as substrate
T2 sequence (P04040 whole entry): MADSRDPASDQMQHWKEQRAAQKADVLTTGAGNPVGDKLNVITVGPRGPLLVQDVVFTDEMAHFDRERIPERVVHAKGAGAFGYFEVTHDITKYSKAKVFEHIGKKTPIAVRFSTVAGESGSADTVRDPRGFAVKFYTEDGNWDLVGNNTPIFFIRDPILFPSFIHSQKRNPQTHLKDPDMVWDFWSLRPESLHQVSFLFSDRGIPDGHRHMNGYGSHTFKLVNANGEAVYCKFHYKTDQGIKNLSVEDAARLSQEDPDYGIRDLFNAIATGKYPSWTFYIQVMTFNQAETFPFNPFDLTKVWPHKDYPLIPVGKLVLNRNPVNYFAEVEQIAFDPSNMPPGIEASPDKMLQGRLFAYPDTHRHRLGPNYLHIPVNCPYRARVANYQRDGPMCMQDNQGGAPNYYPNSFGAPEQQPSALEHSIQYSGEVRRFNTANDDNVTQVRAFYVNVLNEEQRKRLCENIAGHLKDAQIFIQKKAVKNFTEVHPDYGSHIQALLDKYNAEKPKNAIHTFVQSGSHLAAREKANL

[3] = molecular target: Cytochrome P450 3A4 (Homo sapiens, UniProt P08684); test: Inhibition of CYP3A4 (unknown origin); assay type: ADME
[4] = molecular target: T1, Indoleamine 2,3-dioxygenase 1; test: Inhibition of IFN gamma induced human IDO1 in HeLa cells assessed as reduction in kynurenine production treated with 5-fold serial dilution beginning at 400 uM after 24 hrs by microtiter plate reader; assay type: cell-based
Outline: (§1)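 HeLa cells seeded 10,000/well in DMEM + 10% FBS + 1% pen-strep; IDO1 induced with IFNγ (100 ng/mL final) for 24 h. Media discarded, wells rinsed, compound serial dilutions added in DMEM + 10% FBS with Trp adjusted to 100 μM. 24 h at 37 °C. TCA stop and fixation 1 h at 4 °C. Supernatant heated at 65 °C for 15 min, mixed with Ehrlich's reagent, read at 490 nm.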
Target sequence in this assay (P14902 whole entry): as the sequence (P14902 whole entry) above

[5] = molecular target: T1, Indoleamine 2,3-dioxygenase 1; test: Inhibition of doxycycline-induced human IDO1 expressed in Trex cells assessed as reduction in kynurenine production treated with 5-fold serial dilution beginning at 400 uM after 24 hrs by microtiter plate reader; assay type: cell-based
Outline: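 T-Rex cells carrying tet-regulated human IDO1 cDNA seeded 10,000/well in DMEM + 10% FBS + 1% pen-strep; IDO1 induced with media containing 20 ng/mL doxycycline for 24 h. Media replaced by compound serial dilutions in DMEM + 10% FBS, Trp 100 μM. 24 h at 37 °C. TCA fixation, supernatant heated at 65 °C, Ehrlich's reagent, A490. Single run.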
Target sequence in this assay (P14902 whole entry): as the sequence (P14902 whole entry) above

[6] = system: HeLa; test: Cytotoxicity against human HeLa cells assessed as cell viability upto 100 uM by sulforhodamine B assay; assay type: cell-based
Outline: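 HeLa cells seeded at 10,000/well in DMEM + 10% FBS, IDO1 induced 24 h with IFNγ (100 ng/mL final), then compound serial dilutions in medium with 100 μM Trp for 24 h at 37 °C. Cells fixed with TCA 1 h at 4 °C, stained with 0.4% SRB 15 min, dye solubilized in 10 mM Tris; absorbance at 570 nm.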

[7] = molecular target: T1, Indoleamine 2,3-dioxygenase 1; test: Inhibition of recombinant human IDO1 assessed as reduction in kynurenine production using L-tryptophan as substrate after 60 mins by Michaelis-Menton plot analysis
Outline: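 Purified recombinant human IDO1 (~27 nM) in 50 mM potassium phosphate pH 6.5 with 40 mM ascorbate, 400 μg/ml catalase and 20 μM methylene blue. For IC50, L-Trp at 100 μM (Km 80 μM). For Ki, inhibitor dilutions matrixed with L-Trp dilutions. 60 min at 37 °C, TCA stop, 65 °C for 15 min, Ehrlich's reagent, A490.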
Target sequence in this assay (P14902 whole entry): as the sequence (P14902 whole entry) above

[8] = molecular target: T1, Indoleamine 2,3-dioxygenase 1; settings: 110 to 990 nM
Target sequence in this assay (P14902 whole entry, looked up): as the sequence (P14902 whole entry) above

[9] = molecular target: T1, Indoleamine 2,3-dioxygenase 1; test: Inhibition of IFN gamma induced human IDO1 in HeLa cells assessed as reduction in kynurenine production treated with 3-fold serial dilution beginning at 100 uM after 24 hrs by microtiter plate reader; assay type: cell-based; outline: as §1
Target sequence in this assay (P14902 whole entry): as the sequence (P14902 whole entry) above

Sequence of Cytochrome P450 3A4 (P08684 whole entry): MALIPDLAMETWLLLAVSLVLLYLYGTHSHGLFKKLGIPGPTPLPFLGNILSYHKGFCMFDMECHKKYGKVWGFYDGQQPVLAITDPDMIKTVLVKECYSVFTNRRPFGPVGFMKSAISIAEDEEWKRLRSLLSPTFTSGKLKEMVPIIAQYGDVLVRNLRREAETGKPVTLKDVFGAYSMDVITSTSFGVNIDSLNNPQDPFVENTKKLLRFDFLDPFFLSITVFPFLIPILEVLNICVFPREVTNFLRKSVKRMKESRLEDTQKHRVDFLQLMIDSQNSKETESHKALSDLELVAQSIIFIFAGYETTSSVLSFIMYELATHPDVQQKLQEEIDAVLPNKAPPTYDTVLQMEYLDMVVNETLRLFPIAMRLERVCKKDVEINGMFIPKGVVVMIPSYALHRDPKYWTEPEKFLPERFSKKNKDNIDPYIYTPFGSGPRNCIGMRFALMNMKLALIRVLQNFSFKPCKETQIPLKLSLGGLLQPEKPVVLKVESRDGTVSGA

| SMILES | IC50 [1] [nM] | also measured |
| --- | --- | --- |
| COc1ccc(CON)cc1 | 24000 |  |
| ONc1ccccc1 | 9200 |  |
| NOCCCc1ccccc1 | 82000 |  |
| NOCc1ccccc1Br | 1600 |  |
| NOC(c1ccccc1)C1CC1 (stereo unspecified) | 5200 |  |
| NOC1CCCc2ccccc21 (stereo unspecified) | 10000 |  |
| CC(C)c1ccc(CON)cc1 | 15000 |  |
| NOCc1ccccc1 | 810 |  |
| O=C(NO)c1ccccc1 [BENZOHYDROXAMATE] | 16000 |  |
| NOCc1ccc(F)cc1C(F)(F)F | 2400 |  |
| NOCc1ccccc1F | 1400 |  |
| NOCc1ccc(Br)cc1 | 1600 |  |
| NOCc1ccc(F)cc1F | 1400 |  |
| NOC1CCc2ccccc21 (stereo unspecified) | 26000 |  |
| NOCc1ccc(O)cc1 | 61000 |  |
| NOCc1ccc(C(F)(F)F)cc1 | 8900 |  |
| NOCc1cc(Br)cc(Br)c1 | 4200 |  |
| NNCc1ccccc1 [BENZYLHYDRAZINE] | 71000 |  |

| SMILES | IC50 [1] [nM] | also measured |
| --- | --- | --- |
| Cc1cccc(CON)c1 | 2700 |  |
| COc1ccc(OC)c(CON)c1 | 1700 |  |
| NOCc1cc(C(F)(F)F)cc(C(F)(F)F)c1 | 4600 |  |
| Cl.NOCc1cccc(Cl)c1 | 300 | IC50 [2]: > 100000 nM; IC50 [3]: 15000 nM; IC50 [9]: 134 nM; IC50 [4]: 114 nM; IC50 [5]: 77 nM; Activity [6]: Non-toxic; Ki [7]: 154 nM; inhibition [8]: Active |
| NOC/C=C/c1ccccc1 | 7100 |  |
| NNc1ccccc1 [PHENYLHYDRAZINE] | 230 |  |
| NOC1Cc2ccccc2C1 | 10000 |  |
| COc1ccccc1CON | 5400 |  |
| NOCc1ccc(-c2ccccc2)cc1 | 12000 |  |
| NOCc1cc(F)cc(F)c1 | 3400 |  |
| NOCc1ccccc1C(F)(F)F | 2500 |  |
| COc1cccc(CON)c1O | 55000 |  |
| NOCc1ccccc1O | 19000 |  |
| NOCc1ccc(Cl)c(Cl)c1 | 2100 |  |
| NOCc1ccc([N+](=O)[O-])cc1 | 2700 |  |
| COc1cccc(CON)c1 | 9500 |  |
| ONCc1ccccc1 | 6000 |  |

The remaining molecules from weak to strong by IC50 [1], led by results:

| IC50 [1] [nM] | SMILES | also measured |
| --- | --- | --- |
| 1300 | NOCc1ccc(Cl)cc1 |  |
| 1100 | NOCc1ccc(C(F)(F)F)cc1F |  |
| 1000 | NOCc1cccc(F)c1 |  |
| 980 | NOCc1ccc(F)cc1 |  |
| 900 | NOCc1cc(Cl)cc(Cl)c1 |  |
| 730 | NOCc1ccc(I)cc1Cl |  |
| 630 | NOCc1ccc(Cl)cc1Cl |  |
| 630 | NOCc1ccccc1Cl |  |
| 570 | NOCc1cc(C(F)(F)F)ccc1F |  |
| 570 | NOCc1ccccc1I |  |
| 490 | NOCc1ccc(Cl)c(C(F)(F)F)c1 |  |
| 450 | NOCc1cccc(Cl)c1Cl |  |
| 410 | NOCc1cccc(C(F)(F)F)c1 |  |
| 340 | NOCc1cccc(I)c1 |  |
| 320 | NOCc1cccc(Br)c1 |  |
| 220 | Cl.NOCc1ccc(I)cc1 | IC50 [2]: > 100000 nM; IC50 [3]: 7200 nM; IC50 [4]: 82 nM; IC50 [5]: 180 nM; Activity [6]: Non-toxic; Ki [7]: 164 nM; inhibition [8]: Active |
